Assay results taken from ChEMBL document CHEMBL5150051, “Identification and Characterization of a Novel Indoleamine 2,3-Dioxygenase 1 Protein Degrader for Glioblastoma” (J Med Chem, 2022).

Each molecule was assayed against Protein cereblon/Indoleamine 2,3-dioxygenase 1 (Homo sapiens, UniProt P14902+Q96SW2) (assay: Protac activity at IDO1/CRBN in IFNgamma-stimulated human U87 cells assessed as IDO1 degradation at 10 uM measured after 24 hrs by Western blotting analysis relative to control).
Type: cell-based
Method in brief: (§1)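 U87 GBM cells primed with human IFNγ 50 ng/mL for 24 h, then exposed to PROTAC at 10 μM for 24 h. Lysates run on western blot; IDO1 bands quantified by densitometry and expressed as percent of normalized IDO1 protein level.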

Protein cereblon/Indoleamine 2,3-dioxygenase 1, sequence (P14902 whole entry, looked up): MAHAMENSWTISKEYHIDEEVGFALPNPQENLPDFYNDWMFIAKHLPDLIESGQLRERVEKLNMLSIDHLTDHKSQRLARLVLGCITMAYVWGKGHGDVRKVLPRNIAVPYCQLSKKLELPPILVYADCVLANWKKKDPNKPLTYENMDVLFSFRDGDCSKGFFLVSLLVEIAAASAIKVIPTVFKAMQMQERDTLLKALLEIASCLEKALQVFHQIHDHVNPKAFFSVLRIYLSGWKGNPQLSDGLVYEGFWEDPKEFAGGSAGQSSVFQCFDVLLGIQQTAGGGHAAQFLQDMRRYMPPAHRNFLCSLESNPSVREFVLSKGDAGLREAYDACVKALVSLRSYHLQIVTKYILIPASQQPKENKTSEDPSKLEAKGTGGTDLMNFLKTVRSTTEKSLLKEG
Protein cereblon/Indoleamine 2,3-dioxygenase 1, sequence (Q96SW2 whole entry, looked up): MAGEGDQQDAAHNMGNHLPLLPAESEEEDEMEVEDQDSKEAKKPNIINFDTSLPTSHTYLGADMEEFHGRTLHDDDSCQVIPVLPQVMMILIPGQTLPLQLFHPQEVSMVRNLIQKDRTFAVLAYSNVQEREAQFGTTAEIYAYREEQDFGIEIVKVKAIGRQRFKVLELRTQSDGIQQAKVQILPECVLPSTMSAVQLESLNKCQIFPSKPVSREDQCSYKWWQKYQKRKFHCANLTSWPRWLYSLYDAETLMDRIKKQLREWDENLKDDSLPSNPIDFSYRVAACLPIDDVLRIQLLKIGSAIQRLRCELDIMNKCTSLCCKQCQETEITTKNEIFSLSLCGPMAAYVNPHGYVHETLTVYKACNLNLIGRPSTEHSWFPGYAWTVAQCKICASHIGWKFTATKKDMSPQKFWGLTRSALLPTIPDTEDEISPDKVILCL

| Activity [%] | SMILES |
| --- | --- |
| 18 | C[C@@H](C(=O)Nc1ccc(OCCOCCOc2cccc3c2C(=O)N(C2CCC(=O)NC2=O)C3=O)cc1)[C@H]1CC[C@@H](c2ccnc3ccc(F)cc32)CC1 (some centres undefined) |
| 77 | C[C@@H](C(=O)Nc1ccc(OCCOCCOCCNc2cccc3c2C(=O)N(C2CCC(=O)NC2=O)C3=O)cc1)[C@H]1CC[C@@H](c2ccnc3ccc(F)cc32)CC1 (some centres undefined) |
| 0 | C[C@@H](C(=O)Nc1ccc(Cl)c(OCCCCCCOc2cccc3c2C(=O)N(C2CCC(=O)NC2=O)C3=O)c1)[C@H]1CC[C@@H](c2ccnc3ccc(F)cc32)CC1 (some centres undefined) |
| 6 | C[C@@H](C(=O)Nc1ccc(Cl)c(OCCOCCOc2cccc3c2C(=O)N(C2CCC(=O)NC2=O)C3=O)c1)[C@H]1CC[C@@H](c2ccnc3ccc(F)cc32)CC1 (some centres undefined) |
| 0 | C[C@@H](C(=O)Nc1ccc(Cl)c(OCCOCCOCCOCCOCCOCCOc2cccc3c2C(=O)N(C2CCC(=O)NC2=O)C3=O)c1)[C@H]1CC[C@@H](c2ccnc3ccc(F)cc32)CC1 (some centres undefined) |
| 90 | C[C@@H](C(=O)Nc1ccc(OC2CN(C(=O)CCOCCNc3cccc4c3C(=O)N(C3CCC(=O)NC3=O)C4=O)C2)cc1)[C@H]1CC[C@@H](c2ccnc3ccc(F)cc32)CC1 (some centres undefined) |
| 23 | C[C@@H](C(=O)Nc1ccc(OCCOCCNc2cccc3c2C(=O)N(C2CCC(=O)NC2=O)C3=O)cc1)[C@H]1CC[C@@H](c2ccnc3ccc(F)cc32)CC1 (some centres undefined) |
| 0 | C[C@@H](C(=O)Nc1ccc(OCCCCCCCCCCOc2cccc3c2C(=O)N(C2CCC(=O)NC2=O)C3=O)cc1)[C@H]1CC[C@@H](c2ccnc3ccc(F)cc32)CC1 (some centres undefined) |
| 0 | C[C@@H](C(=O)Nc1ccc(Cl)c(OCCCCCCNC(=O)COc2cccc3c2C(=O)N(C2CCC(=O)NC2=O)C3=O)c1)[C@H]1CC[C@@H](c2ccnc3ccc(F)cc32)CC1 (some centres undefined) |
| 0 | C[C@@H](C(=O)Nc1ccc(OCCOCCOCCOCCOCCNc2cccc3c2C(=O)N(C2CCC(=O)NC2=O)C3=O)cc1)[C@H]1CC[C@@H](c2ccnc3ccc(F)cc32)CC1 (some centres undefined) |
| 48 | C[C@@H](C(=O)Nc1ccc(OCCOCCNC(=O)COc2cccc3c2C(=O)N(C2CCC(=O)NC2=O)C3=O)cc1)[C@H]1CC[C@@H](c2ccnc3ccc(F)cc32)CC1 (some centres undefined) |
| 45 | C[C@@H](C(=O)Nc1ccc(OC2CCN(C(=O)CCOCCOc3cccc4c3C(=O)N(C3CCC(=O)NC3=O)C4=O)CC2)cc1)[C@H]1CC[C@@H](c2ccnc3ccc(F)cc32)CC1 (some centres undefined) |
| 0 | C[C@@H](C(=O)Nc1ccc(Cl)c(OCCOCCOCCOCCNc2cccc3c2C(=O)N(C2CCC(=O)NC2=O)C3=O)c1)[C@H]1CC[C@@H](c2ccnc3ccc(F)cc32)CC1 (some centres undefined) |
| 0 | C[C@@H](C(=O)Nc1ccc(Cl)c(OCCOCCOCCOCCOCCNc2cccc3c2C(=O)N(C2CCC(=O)NC2=O)C3=O)c1)[C@H]1CC[C@@H](c2ccnc3ccc(F)cc32)CC1 (some centres undefined) |
| 0 | C[C@@H](C(=O)Nc1ccc(Cl)c(OCCOCCOCCOCCOCCOCCNc2cccc3c2C(=O)N(C2CCC(=O)NC2=O)C3=O)c1)[C@H]1CC[C@@H](c2ccnc3ccc(F)cc32)CC1 (some centres undefined) |
| 8 | C[C@@H](C(=O)Nc1ccc(Cl)c(OCCOCCNC(=O)COc2cccc3c2C(=O)N(C2CCC(=O)NC2=O)C3=O)c1)[C@H]1CC[C@@H](c2ccnc3ccc(F)cc32)CC1 (some centres undefined) |
| 33 | C[C@@H](C(=O)Nc1ccc(OC2CCN(CCCOCCOCCNC(=O)COc3cccc4c3C(=O)N(C3CCC(=O)NC3=O)C4=O)CC2)cc1)[C@H]1CC[C@@H](c2ccnc3ccc(F)cc32)CC1 (some centres undefined) |
| 0 | C[C@@H](C(=O)Nc1ccc(Cl)c(OCCCCCCNc2cccc3c2C(=O)N(C2CCC(=O)NC2=O)C3=O)c1)[C@H]1CC[C@@H](c2ccnc3ccc(F)cc32)CC1 (some centres undefined) |
| 0 | C[C@@H](C(=O)Nc1ccc(OC2CCN(CCCOCCOc3cccc4c3C(=O)N(C3CCC(=O)NC3=O)C4=O)CC2)cc1)[C@H]1CC[C@@H](c2ccnc3ccc(F)cc32)CC1 (some centres undefined) |
| 10 | C[C@@H](C(=O)Nc1ccc(OCCCCNC(=O)COc2cccc3c2C(=O)N(C2CCC(=O)NC2=O)C3=O)cc1)[C@H]1CC[C@@H](c2ccnc3ccc(F)cc32)CC1 (some centres undefined) |
| 0 | C[C@@H](C(=O)Nc1ccc(OCCCCCCCCCCNc2cccc3c2C(=O)N(C2CCC(=O)NC2=O)C3=O)cc1)[C@H]1CC[C@@H](c2ccnc3ccc(F)cc32)CC1 (some centres undefined) |
| 0 | C[C@@H](C(=O)Nc1ccc(OCCOCCOCCOCCNc2cccc3c2C(=O)N(C2CCC(=O)NC2=O)C3=O)cc1)[C@H]1CC[C@@H](c2ccnc3ccc(F)cc32)CC1 (some centres undefined) |
| 0 | C[C@@H](C(=O)Nc1ccc(OCCCCCCCNC(=O)COc2cccc3c2C(=O)N(C2CCC(=O)NC2=O)C3=O)cc1)[C@H]1CC[C@@H](c2ccnc3ccc(F)cc32)CC1 (some centres undefined) |
| 0 | C[C@@H](C(=O)Nc1ccc(Cl)c(OCCOCCOCCOCCOCCOCCNC(=O)COc2cccc3c2C(=O)N(C2CCC(=O)NC2=O)C3=O)c1)[C@H]1CC[C@@H](c2ccnc3ccc(F)cc32)CC1 (some centres undefined) |
| 0 | C[C@@H](C(=O)Nc1ccc(OCCOCCOCCOCCNC(=O)COc2cccc3c2C(=O)N(C2CCC(=O)NC2=O)C3=O)cc1)[C@H]1CC[C@@H](c2ccnc3ccc(F)cc32)CC1 (some centres undefined) |

These molecules were tested against von Hippel-Lindau disease tumor suppressor/Indoleamine 2,3-dioxygenase 1 (Homo sapiens) (UniProt P14902+P40337) (assay: Protac activity at IDO1/VHL in IFNgamma-stimulated human U87 cells assessed as IDO1 degradation at 10 uM measured after 24 hrs by Western blotting analysis relative to control).
von Hippel-Lindau disease tumor suppressor/Indoleamine 2,3-dioxygenase 1 (Homo sapiens), sequence (P14902 whole entry, looked up): as the sequence (P14902 whole entry, looked up) above
von Hippel-Lindau disease tumor suppressor/Indoleamine 2,3-dioxygenase 1 (Homo sapiens), sequence (P40337 whole entry, looked up): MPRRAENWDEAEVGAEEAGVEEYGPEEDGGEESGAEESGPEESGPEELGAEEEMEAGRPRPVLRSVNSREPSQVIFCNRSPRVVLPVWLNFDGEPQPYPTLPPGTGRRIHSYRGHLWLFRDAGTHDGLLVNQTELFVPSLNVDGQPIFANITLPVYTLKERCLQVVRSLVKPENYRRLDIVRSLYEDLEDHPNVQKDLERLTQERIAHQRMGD
Type: cell-based
Method in brief: as §1

| Activity [%] | SMILES |
| --- | --- |
| 3 | Cc1ncsc1-c1ccc(CNC(=O)[C@H]2C[C@H](O)CN2C(=O)[C@H](NCCCCCCCCCOc2cc(NC(=O)[C@H](C)[C@H]3CC[C@@H](c4ccnc5ccc(F)cc54)CC3)ccc2Cl)C(C)(C)C)cc1 |
| 0 | Cc1ncsc1-c1ccc(CNC(=O)[C@@H]2C[C@@H](O)CN2C(=O)[C@@H](NCCOCCOCCOCCOCCOc2cc(NC(=O)[C@H](C)[C@H]3CC[C@@H](c4ccnc5ccc(F)cc54)CC3)ccc2Cl)C(C)(C)C)cc1 |
| 21 | Cc1ncsc1-c1ccc(CNC(=O)[C@H]2C[C@H](O)CN2C(=O)[C@H](NCCCCCCOc2cc(NC(=O)[C@H](C)[C@H]3CC[C@@H](c4ccnc5ccc(F)cc54)CC3)ccc2Cl)C(C)(C)C)cc1 |
| 72 | Cc1ncsc1-c1ccc(CNC(=O)[C@@H]2C[C@@H](O)CN2C(=O)[C@@H](NC(=O)C2(F)CC2)C(C)(C)C)c(OCCOCCC(=O)N2CCC(Oc3ccc(NC(=O)[C@H](C)[C@H]4CC[C@@H](c5ccnc6ccc(F)cc65)CC4)cc3)CC2)c1 |
| 0 | Cc1ncsc1-c1ccc(CNC(=O)[C@@H]2C[C@@H](O)CN2C(=O)[C@@H](NC(=O)C2(F)CC2)C(C)(C)C)c(OCCOCCOCCOc2ccc(NC(=O)[C@H](C)[C@H]3CC[C@@H](c4ccnc5ccc(F)cc54)CC3)cc2)c1 |
| 0 | Cc1ncsc1-c1ccc(CNC(=O)[C@@H]2C[C@@H](O)CN2C(=O)[C@@H](NC(=O)C2(F)CC2)C(C)(C)C)c(OCCOCCCN2CCC(Oc3ccc(NC(=O)[C@H](C)[C@H]4CC[C@@H](c5ccnc6ccc(F)cc65)CC4)cc3)CC2)c1 |
| 39 | Cc1ncsc1-c1ccc(CNC(=O)[C@@H]2C[C@@H](O)CN2C(=O)[C@@H](NC(=O)C2(F)CC2)C(C)(C)C)c(OCCOCCOc2ccc(NC(=O)[C@H](C)[C@H]3CC[C@@H](c4ccnc5ccc(F)cc54)CC3)cc2)c1 |
| 0 | Cc1ncsc1-c1ccc(CNC(=O)[C@@H]2C[C@@H](O)CN2C(=O)[C@@H](NCCOCCOCCOc2cc(NC(=O)[C@H](C)[C@H]3CC[C@@H](c4ccnc5ccc(F)cc54)CC3)ccc2Cl)C(C)(C)C)cc1 |
| 0 | Cc1ncsc1-c1ccc(CNC(=O)[C@@H]2C[C@@H](O)CN2C(=O)[C@@H](NC(=O)C2(F)CC2)C(C)(C)C)c(OCCOCCOCCOCCOCCOc2cc(NC(=O)[C@H](C)[C@H]3CC[C@@H](c4ccnc5ccc(F)cc54)CC3)ccc2Cl)c1 |
| 67 | Cc1ncsc1-c1ccc(CNC(=O)[C@@H]2C[C@@H](O)CN2C(=O)[C@@H](NCCOCCOCCC(=O)N2CCC(Oc3ccc(NC(=O)[C@H](C)[C@H]4CC[C@@H](c5ccnc6ccc(F)cc65)CC4)cc3)CC2)C(C)(C)C)cc1 |
| 0 | Cc1ncsc1-c1ccc(CNC(=O)[C@@H]2C[C@@H](O)CN2C(=O)[C@@H](NCCOCCOc2cc(NC(=O)[C@H](C)[C@H]3CC[C@@H](c4ccnc5ccc(F)cc54)CC3)ccc2Cl)C(C)(C)C)cc1 |
| 0 | Cc1ncsc1-c1ccc(CNC(=O)[C@@H]2C[C@@H](O)CN2C(=O)[C@@H](NCCOCCOCCOc2ccc(NC(=O)[C@H](C)[C@H]3CC[C@@H](c4ccnc5ccc(F)cc54)CC3)cc2)C(C)(C)C)cc1 |
| 0 | Cc1ncsc1-c1ccc(CNC(=O)[C@@H]2C[C@@H](O)CN2C(=O)[C@@H](NC(=O)C2(F)CC2)C(C)(C)C)c(OCCOCCOCCOc2cc(NC(=O)[C@H](C)[C@H]3CC[C@@H](c4ccnc5ccc(F)cc54)CC3)ccc2Cl)c1 |
| 20 | Cc1ncsc1-c1ccc(CNC(=O)[C@@H]2C[C@@H](O)CN2C(=O)[C@@H](NC(=O)C2(F)CC2)C(C)(C)C)c(OCCOCCC(=O)N2CC(Oc3ccc(NC(=O)[C@H](C)[C@H]4CC[C@@H](c5ccnc6ccc(F)cc65)CC4)cc3)C2)c1 |
| 41 | Cc1ncsc1-c1ccc(CNC(=O)[C@@H]2C[C@@H](O)CN2C(=O)[C@@H](NC(=O)C2(F)CC2)C(C)(C)C)c(OCCCCCCCOc2ccc(NC(=O)[C@H](C)[C@H]3CC[C@@H](c4ccnc5ccc(F)cc54)CC3)cc2)c1 |
| 0 | Cc1ncsc1-c1ccc(CNC(=O)[C@@H]2C[C@@H](O)CN2C(=O)[C@@H](NCCOCCOCCOCCOCCOc2ccc(NC(=O)[C@H](C)[C@H]3CC[C@@H](c4ccnc5ccc(F)cc54)CC3)cc2)C(C)(C)C)cc1 |
| 0 | Cc1ncsc1-c1ccc(CNC(=O)[C@@H]2C[C@@H](O)CN2C(=O)[C@@H](NC(=O)C2(F)CC2)C(C)(C)C)c(OCCOCCOCCOCCOCCOCCOc2cc(NC(=O)[C@H](C)[C@H]3CC[C@@H](c4ccnc5ccc(F)cc54)CC3)ccc2Cl)c1 |
| 0 | Cc1ncsc1-c1ccc(CNC(=O)[C@@H]2C[C@@H](O)CN2C(=O)[C@@H](NCCCCCCCOc2ccc(NC(=O)[C@H](C)[C@H]3CC[C@@H](c4ccnc5ccc(F)cc54)CC3)cc2)C(C)(C)C)cc1 |
| 0 | Cc1ncsc1-c1ccc(CNC(=O)[C@@H]2C[C@@H](O)CN2C(=O)[C@@H](NCCCCOc2ccc(NC(=O)[C@H](C)[C@H]3CC[C@@H](c4ccnc5ccc(F)cc54)CC3)cc2)C(C)(C)C)cc1 |
